This is an account of results in PubChem BioAssay.

Activity calls are given as the source filed them.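 Rule for the calls, unless noted: active = inhibition at or above 50% relative to wild type and mutant plate controls; inactive = inhibition below 50%.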

Experiment [1] is described as follows: inhibitors of TNFa-induced NFkB p65 translocation, primary screen, imaging, HUVEC, MLSMR starter and 10KST1 sets (AID 438;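 active = inhibition above 20% together with a positive visual image hit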;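 note: compound added about 3h40 before a 20 min TNFalpha stimulation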;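 for inhibition: signal is the nuclear over cytoplasmic p65 intensity ratio per well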). The following applies: HUVEC TNFa-induced p65 nuclear translocation; cell count: measured here: nuclei count (cytotoxicity indicator), at 2.08 µM; inhibition: at 2 µM, stronger effect = higher value, 0% TNFa-plus-vehicle, 100% no-TNFa wells.
A short description of experiment [2]: endothelial E-selectin expression blockers – imaging, HUVEC, immunofluorescence, MLSMR starter and 10KST1 sets, primary screen (AID 487;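 active = visually confirmed hit in the image check and inhibition above 20%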;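 for inhibition: signal is fraction of cell area covered by stained E-selectin grains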;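 for nuclei count: 100% = median nuclei count of all wells on the same plate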). The following applies: HUVEC TNFalpha-induced E-selectin immunofluorescence imaging, at 2 µM; inhibition: stronger effect = higher value; nuclei count: measured here: cell number, toxicity.
Experiment [3] in a line: Primary imaging screen for DUSP6 inhibitors that restore phospho-Erk in transfected HeLa cells, chemical complementation (AID 609;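 active = compounds giving at least 50% inhibition in the cell-based MKP-3 phosphatase rescue imaging test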;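 for inhibition: phospho-Erk level distribution per well compared with pooled transfected vehicle control wells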). The following applies: HeLa MKP-3 transfected, phospho-Erk imaging KS statistic, at 10 µM, cells stimulated with TPA for 15 min.
Experiment [4] concerns the target Dual specificity protein phosphatase 6 (Homo sapiens) (UniProt Q16828). The experiment is described as above. Conditions: HeLa MKP-3 transfected, phospho-Erk imaging KS statistic; at 10 µM; stronger effect = higher value; cells stimulated with TPA for 15 min.
Experiment [5] deals with Voltage-gated potassium channel subunit beta-2 (Rattus norvegicus) (UniProt P62483). As to the kind of experiment: inhibitors of rat Kvbeta2 reductase activity – biochemical, NADPH fluorescence, primary screen (AID 622;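 active = fluorescence slope higher than the sample average by over 3 SD, cut at about -0.22 in these data, passing the limit was not always enough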;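 note: slope of raw intensity against log time taken from 70 to 1610 s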). Conditions: recombinant KvBeta, 4-cyanobenzaldehyde reduction, at 10 µM, stronger effect = higher value.
Chain of Voltage-gated potassium channel subunit beta-2 (Rattus norvegicus) (P62483 whole entry, looked up): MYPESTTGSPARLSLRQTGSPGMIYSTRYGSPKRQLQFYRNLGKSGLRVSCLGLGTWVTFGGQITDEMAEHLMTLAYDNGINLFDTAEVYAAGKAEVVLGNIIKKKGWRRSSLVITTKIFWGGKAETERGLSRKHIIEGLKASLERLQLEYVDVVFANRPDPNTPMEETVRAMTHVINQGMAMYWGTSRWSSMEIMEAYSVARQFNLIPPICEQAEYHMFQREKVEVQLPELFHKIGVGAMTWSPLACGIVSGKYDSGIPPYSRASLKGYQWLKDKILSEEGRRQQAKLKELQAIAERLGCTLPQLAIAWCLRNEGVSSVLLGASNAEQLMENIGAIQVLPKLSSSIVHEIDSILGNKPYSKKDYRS
The target is the same in experiment [6]. Kind of experiment: enhancers of rat Kvbeta2 NADPH turnover – biochemical, NADPH fluorescence, primary screen (AID 623;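 active = NADPH fluorescence slope more negative than the mean of all samples by about 3 SD, 99.7% confidence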;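 note: fluorescence intensity change per second fitted from 20 to 320 s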). Conditions: Recombinant KvBeta, NADPH fluorescence decrease slope, 10 min; at 10 µM; stronger effect = lower value.
Experiment [7] has as its target Muscarinic acetylcholine receptor M4 (Homo sapiens) (UniProt P08173). Kind of experiment: M4-linked GIRK flux change, two-sided – cell-based, HEK293 M4/GIRK, thallium flux, BTC-AM, M4 allosteric agonist project, primary screen (AID 625;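 active = fluorescence slope after compound addition differing from the mean of all tested samples at 99.7% confidence, mostly higher but some lower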;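 note: thallium influx through GIRK channels coupled to M4 in HEK293 cells with BTC-AM dye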). The following applies: at 10 µM, actives lie on both sides. A digest of the protocol: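 Material – HEK293 cells with M4 receptor and GIRK channels · Buffer or medium – pH 7.3 thallium assay buffer · Doses – one dose, 10 µM final · Timing – cells overnight at 37 °C, BTC-AM loading 1 h, reads 2 min total · Measured by – kinetic fluorescence with BTC-AM dye · Controls – carbachol and DMSO controls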

Experiment [8] in a line: inhibitors of larval lipid processing in zebrafish, primary screen, whole organism, PED6 fluorescence, gall bladder and intestine (AID 686;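 active = a full or partial loss of lipid-probe fluorescence in the fish gall bladder, intestine or both, judged by eye; inactive = no fluorescence loss, or compound toxic to the fish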;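 note: larvae 5 to 7 days old with five fish per well; signal comes from phospholipase A2 cleavage of quenched PED6 carried via bile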). The following applies: Zebrafish larvae PED6 lipid processing, fluorescence scoring; screened at 20 µM (by protocol). A digest of the protocol: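 system = live zebrafish larvae aged 5-7 days, whole organism | probe or stimulus = ingested quenched lipid PED6 at 100 nM | doses = 20 µM single dose | timing = overnight exposure | detection = fluorescence microscopy with visual scoring of gall bladder and intestine | read-out = visual per-well fluorescence inhibition score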

The nature of experiment [9]: loss of swimming-algae plug formation – whole organism, Chlamydomonas reinhardtii, WT vs cilia-less mutant, absorbance, 96-well, primary screen (AID 463189).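 Note: 0% = wild type cc124 cells in DMSO and 100% = ciliumless bld1 mutant cells.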 Conditions: Chlamydomonas reinhardtii gravitaxis, OD600 absorbance, 2 days; at 10 µM; stronger effect = higher value.
The mark [10] stands for this setting: measured here: cell density z-score.
Setting [11] is: measured here: nuclear c-Myc green intensity z-score.
Where [12] appears, read: measured here: nuclear pErk red intensity z-score, stronger effect = higher value.

Chain of Muscarinic acetylcholine receptor M4 (Homo sapiens) (P08173 whole entry, looked up): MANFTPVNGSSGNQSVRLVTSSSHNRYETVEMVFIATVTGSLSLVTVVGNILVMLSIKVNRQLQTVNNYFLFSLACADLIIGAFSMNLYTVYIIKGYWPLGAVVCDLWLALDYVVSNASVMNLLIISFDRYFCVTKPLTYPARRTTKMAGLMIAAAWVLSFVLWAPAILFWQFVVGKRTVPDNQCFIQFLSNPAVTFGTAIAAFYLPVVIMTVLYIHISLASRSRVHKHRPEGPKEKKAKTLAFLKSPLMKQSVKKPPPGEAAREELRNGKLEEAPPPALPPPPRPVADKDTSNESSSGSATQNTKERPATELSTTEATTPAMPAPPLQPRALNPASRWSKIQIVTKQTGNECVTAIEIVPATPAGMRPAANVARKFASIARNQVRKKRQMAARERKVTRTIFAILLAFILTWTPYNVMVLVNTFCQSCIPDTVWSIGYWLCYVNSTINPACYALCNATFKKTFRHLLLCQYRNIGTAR
Chain of Dual specificity protein phosphatase 6 (Homo sapiens) (Q16828 whole entry, looked up): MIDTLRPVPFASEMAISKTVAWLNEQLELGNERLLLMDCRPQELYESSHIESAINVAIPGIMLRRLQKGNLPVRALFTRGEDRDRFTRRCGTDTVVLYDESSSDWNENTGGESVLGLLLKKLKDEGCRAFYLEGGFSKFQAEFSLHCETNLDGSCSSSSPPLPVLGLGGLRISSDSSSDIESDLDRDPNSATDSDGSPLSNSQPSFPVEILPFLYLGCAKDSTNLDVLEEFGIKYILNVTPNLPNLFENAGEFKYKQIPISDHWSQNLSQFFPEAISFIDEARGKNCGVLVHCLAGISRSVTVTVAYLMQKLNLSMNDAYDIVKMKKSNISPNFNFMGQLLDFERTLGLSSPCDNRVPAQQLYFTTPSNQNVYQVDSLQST

`COC(=O)c1ccc(C2/C(=C(\O)c3ccc(OC)c(C)c3)C(=O)C(=O)N2c2cc(C)on2)cc1` (centres undefined): in experiment [1], the cell count was found to be 664. Also, the inhibition (usually the change of the read-out against control, counted positive when it falls) in [1] was -16.1% (inactive); in experiment [2], -48.1% (inactive); in [4] it was -1.12% (inactive); in experiment [9], 16.4% (inactive). In [2], this molecule showed a nuclei count of 165%. For the same molecule, the z-score was -1.19 in experiment [3] (setting [10]), 0.297 in experiment [3] (setting [11]) and 0.0353 in experiment [3] (setting [12]). The fluorescence slope in [5] was -0.444 (inactive); in experiment [7] it was 0.00525 (inactive). The NADPH fluorescence slope in experiment [6] was -3.1e-05 (inactive). In [8], the outcome was inactive.

For `COC(=O)c1c(C)[nH]c(C(=O)OCc2ccc(F)cc2)c1C`, the cell count in experiment [1] was determined as 693. For the same molecule, the inhibition in experiment [1] was -3.8% (inactive); in experiment [2], 50.5% (inactive); in experiment [4] it was 7.21% (inactive); in experiment [9], 80.6% (active). In experiment [2], this molecule registered a nuclei count of 160%. Further, the z-score in [3] (setting [10]) was -0.559; in experiment [3] (setting [11]), -1.43; in experiment [3] (setting [12]), -0.0192. Besides, the fluorescence slope in experiment [5] is -0.461 (inactive); in experiment [7], 0.00635 (inactive). Besides, the NADPH fluorescence slope in experiment [6] was -1.9e-05 (inactive). In addition, in [8], the call was inactive.

As for `CC(C)OC(=O)CCNc1n[nH]c(=O)[nH]c1=O`, the cell count in experiment [1] worked out at 635. In addition, the inhibition is -4.3% (inactive) in [1], -4.4% (inactive) in [2], -4.27% (inactive) in [4] and -8.46% (inactive) in [9]. In experiment [2], this molecule yielded a nuclei count of 119%. Also, the z-score in experiment [3] (setting [10]) turned out to be 0.648; in [3] (setting [11]), 0.239; in [3] (setting [12]) it was 0.621. Also, the fluorescence slope is -0.499 (inactive) in [5] and 0.00594 (inactive) in [7]. Besides, in experiment [6], the NADPH fluorescence slope is -0.000105 (inactive). In addition, in experiment [8], the result was inactive.

In the case of `COc1nnnc2c1sc1nc(N3CCOCC3)c3c(c12)CC(C)(C)OC3`, the cell count in experiment [1] stood at 590. Also, the inhibition in experiment [1] is -3.9% (inactive); in [2] it was -92.2% (inactive); in experiment [4], -13.3% (inactive); in experiment [9], -3.82% (inactive). Further, the nuclei count in [2] amounted to 154%. In addition, the z-score was 0.493 in experiment [3] (setting [10]), 0.116 in experiment [3] (setting [11]) and -0.785 in experiment [3] (setting [12]). In addition, the results for the fluorescence slope in [5] and in [7] were -0.482 (inactive) and 0.00514 (inactive), respectively. In experiment [6], the NADPH fluorescence slope is -0.000107 (inactive). Also, in experiment [8], the call was inactive.

As to `O=C(Oc1oc(-c2ccco2)nc1C=Nc1ccccc1)c1ccco1`, the cell count in experiment [1] came to 504. Besides, the inhibition was 15% (inactive) in experiment [1], -2% (inactive) in experiment [2], 22.1% (inactive) in experiment [4] and 38.4% (inactive) in experiment [9]. Besides, the nuclei count in experiment [2] is 108%. For the same molecule, the z-score in experiment [3] (setting [10]) is -2.44; in [3] (setting [11]), 1.67; in [3] (setting [12]) it was -0.418. The fluorescence slope is -0.504 (inactive) in [5] and 0.0053 (inactive) in experiment [7]. Moreover, the NADPH fluorescence slope in experiment [6] is -3.8e-05 (inactive). Also, the call in experiment [8] was inactive.

`COc1cccc(CNc2ncc(Br)cc2Br)c1O`: the cell count in experiment [1] turned out to be 474. In addition, the inhibition is -5.4% (inactive) in experiment [1], -263% (inactive) in experiment [2], -5.62% (inactive) in experiment [4] and 5.51% (inactive) in experiment [9]. This molecule also gave a nuclei count in experiment [2] of 170%. Moreover, the z-score in [3] (setting [10]) is -1.34; in experiment [3] (setting [11]) it was 0.935; in experiment [3] (setting [12]), 2.04. In addition, the fluorescence slope was -0.439 (inactive) in experiment [5] and 0.0052 (inactive) in experiment [7]. The NADPH fluorescence slope in experiment [6] was -4.8e-05 (inactive). Further, in experiment [8], the molecule was classed as inactive.

As to `COc1ccc(OC)c(C2C(C(=O)c3sc(C)nc3C)=C(O)C(=O)N2CCN2CCOCC2)c1` (centres undefined), the cell count in experiment [1] is 369. The inhibition in experiment [1] is 2.2% (inactive); in experiment [2] it was 35.1% (inactive); in experiment [4], -4.78% (inactive); in [9], 14.2% (inactive). The molecule also registered a nuclei count in experiment [2] of 148%. Further, the figures for the z-score in [3] (setting [10]), in [3] (setting [11]) and in experiment [3] (setting [12]) were -0.927, -0.477 and 2.22, respectively. In addition, the fluorescence slope in [5] was -0.46 (inactive); in [7] it was 0.00498 (inactive). Besides, in experiment [6], the NADPH fluorescence slope was -0.000134 (inactive). In addition, the call in [8] was inactive.

Consider `CC1(C)Cc2c(C#N)c(SCCOc3ccccc3)nc(N3CCOCC3)c2CO1`, for which, in experiment [1], the cell count stood at 387. The inhibition was -7.4% (inactive) in experiment [1], -56.3% (inactive) in experiment [2], 5.42% (inactive) in experiment [4] and 25.7% (inactive) in [9]. For the same molecule, in experiment [2], the nuclei count was found to be 82.1%. Besides, the values for the z-score in experiment [3] (setting [10]), in experiment [3] (setting [11]) and in experiment [3] (setting [12]) were -1.25, 1.29 and 1.84, respectively. Besides, the fluorescence slope in [5] was -0.415 (inactive); in experiment [7], 0.00791 (inactive). Besides, the NADPH fluorescence slope in experiment [6] is -3.7e-05 (inactive). The result in experiment [8] was inactive.

As for `Clc1ccc(-n2ncc3c(N4CCCC4)ncnc32)cc1`, in experiment [1], the cell count came out at 589. The inhibition in [1] is -9.4% (inactive); in [2] it was -131% (inactive); in [4], 7.42% (inactive); in [9], 134% (active). The nuclei count in experiment [2] was 94.9%. Moreover, the z-score is -3.24 in experiment [3] (setting [10]), 1.27 in [3] (setting [11]) and 1.5 in [3] (setting [12]). The fluorescence slope in experiment [5] was -0.411 (inactive); in experiment [7], 0.00915 (inactive). Moreover, the NADPH fluorescence slope in experiment [6] was -5e-05 (inactive). In addition, in experiment [8], the outcome was inactive.

For `c1ccc2c(c1)CCN(c1ncnc3c1[nH]c1ccccc13)C2`, the cell count in experiment [1] worked out at 585. Further, the inhibition in experiment [1] is -19.2% (inactive); in experiment [2], -59.1% (inactive); in experiment [4], -4.59% (inactive); in [9], 42.6% (inactive). The same molecule displayed a nuclei count in experiment [2] of 172%. The z-score is 0.335 in experiment [3] (setting [10]), -1.2 in experiment [3] (setting [11]) and 1.56 in experiment [3] (setting [12]). In addition, the fluorescence slope was -0.388 (inactive) in [5] and 0.00488 (inactive) in [7]. Also, in experiment [6], the NADPH fluorescence slope is -1.5e-05 (inactive). For the same molecule, the result in [8] was inactive.

On to `CCOC(=O)CSc1nnc(C)c(=O)[nH]1`, for which, in [1], the cell count was determined as 670. Further, the inhibition in [1] is -5.5% (inactive); in [2] it was -201% (inactive); in experiment [4], -16.8% (inactive); in experiment [9], -3.91% (inactive). Moreover, the nuclei count in experiment [2] amounted to 163%. The results for the z-score in experiment [3] (setting [10]), in experiment [3] (setting [11]) and in experiment [3] (setting [12]) were -0.66, 0.692 and 1.49, respectively. Further, the figures for the fluorescence slope in experiment [5] and in experiment [7] were -0.476 (inactive) and 0.0066 (inactive), respectively. Moreover, in experiment [6], the NADPH fluorescence slope is -4.6e-05 (inactive). Also, the molecule was called inactive in experiment [8].

`CCOC(=O)CSc1nnc2n(Cc3ccccc3)c(=O)c3c4c(sc3n12)CCC4`: the cell count in experiment [1] came to 364. Further, the inhibition in experiment [1] was 0.8% (inactive); in experiment [2] it was 49.8% (inactive); in [4], 13.4% (inactive); in experiment [9] it was 0.799% (inactive). This molecule came in with a nuclei count in [2] of 168%. Further, the z-score in experiment [3] (setting [10]) is -0.465; in experiment [3] (setting [11]), -0.253; in experiment [3] (setting [12]), 1.89. The fluorescence slope in experiment [5] is -0.428 (inactive); in experiment [7], 0.00471 (inactive). In experiment [6], the NADPH fluorescence slope is -0.000132 (inactive). For the same molecule, the outcome in experiment [8] was “active; weak signal in gallbladder and intestine”.

As to `COc1ccc(/C(O)=C2/C(=O)C(=O)N(c3nc(C)c(C)s3)C2c2ccco2)cc1` (centres undefined), the cell count in experiment [1] turned out to be 611. Besides, the inhibition was -12.5% (inactive) in experiment [1], -52.8% (inactive) in [2], 12.7% (inactive) in [4] and 0.492% (inactive) in [9]. The nuclei count in experiment [2] came out at 196%. The z-score is 1.1 in [3] (setting [10]), -0.551 in [3] (setting [11]) and 1.3 in [3] (setting [12]). The results for the fluorescence slope in experiment [5] and in experiment [7] were -0.446 (inactive) and 0.00557 (inactive), respectively. In addition, in [6], the NADPH fluorescence slope is -5.8e-05 (inactive). Also, the result in experiment [8] was inactive.
